Measurements taken from ChEMBL document CHEMBL1138718, “CVT-4325: a potent fatty acid oxidation inhibitor with favorable oral bioavailability” (Bioorg Med Chem Lett, 2004).

Columns and labels:
[1] = Metabolic stability as percent of drug remaining after incubation with human liver S9 for 30 min was determined; assay type: ADME, subcellular, Liver S9 fraction; settings: for remaining at 0.5 h: liver S9, read-out: Activity
Procedure, shortened: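 Incubation with human liver S9 (2 mg/mL) plus NADPH for 30 min, read as percent parent remaining. A standard was run in every assay, and data were accepted only if the standard fell within ±5% of its historical mean.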

[2] = Oral bioavailability in rat (dose 2 mg/kg); assay type: ADME, organism-based; settings: in vivo
[3] = Plasma clearance in rats after 1 mg/kg intravenous dose; settings: rat; for clearance: plasma
[4] = Half life in rats after 1 mg/kg intravenous dose; settings: rat, in vivo
[5] = Area under curve for the compound was determined in rats after 2 mg/kg oral dose; assay type: ADME, organism-based; parameters: dose 2 mg/kg, route oral; settings: rat, in vivo
[6] = Plasma clearance in dog after 1 mg/kg intravenous dose; settings: in vivo
[7] = Area under curve for the compound was determined in dog after 5 mg/kg oral dose; assay type: ADME, organism-based, Canis lupus familiaris; parameters: dose 5 mg/kg, route oral; settings: in vivo
[8] = Bioavailability in dog after 5 mg/kg oral dose; assay type: ADME, organism-based, Canis lupus familiaris; settings: in vivo
[9] = Half life in dog after 1 mg/kg intravenous dose; settings: in vivo
[10] = Half life in dog after 1 mg/kg intravenous dose; settings: in vivo; remark: listed apart in the source
[11] = Bioavailability in dog after 4 mg/kg oral dose; assay type: ADME, organism-based, Canis lupus familiaris; settings: in vivo
[12] = Area under curve for the compound was determined in dog after 4 mg/kg oral dose; assay type: ADME, organism-based, Canis lupus familiaris; parameters: dose 4 mg/kg, route oral; settings: in vivo
[13] = Plasma clearance in dog after 1 mg/kg intravenous dose; settings: in vivo; remark: listed apart in the source

Row | SMILES | remaining at 0.5 h [1] [%] | also measured
1 | Cc1nc2cc(OC[C@H](O)CN3CCN(Cc4noc(-c5ccc(Cl)c(Cl)c5)n4)CC3)ccc2s1 | 30 | 
2 | Cc1nc2cc(OC[C@H](O)CN3CCN(CC(=O)Nc4c(C)cccc4C)CC3)ccc2s1 |  | F [2]: 19%; Plasma clearance ([3]; in vivo): 54.5 mL/min/kg; half-life [4]: 1.4 h; AUC [5]: 30.5 ng·h/mL
3 | Cc1nc2cc(OC[C@H](O)CN3CCN(Cc4noc(-c5cccc(Cl)c5)n4)CC3)ccc2s1 | 38 | 
4 | Cc1nc2cc(OC[C@H](O)CN3CCN(Cc4noc(-c5ccc(C(C)C)cc5)n4)CC3)ccc2s1 | 31 | 
5 | Cc1nc2cc(OC[C@H](O)CN3CCN(Cc4noc(-c5cccc(F)c5)n4)CC3)ccc2s1 | 42 | 
6 | Cc1nc2cc(OC[C@H](O)CN3CCN(Cc4nc(-c5ccc(Cl)c(Cl)c5)no4)CC3)ccc2s1 | 36 | 
7 | Cc1nc2cc(OC[C@H](O)CN3CCN(Cc4noc(-c5ccc(C#N)cc5)n4)CC3)ccc2s1 | 56 | 
8 | Cc1cccc(-c2nc(CN3CCN(C[C@@H](O)COc4ccc5sc(C)nc5c4)CC3)no2)c1 | 31 | 
9 | Cc1nc2cc(OC[C@H](O)CN3CCN(Cc4noc(-c5ccc(Cl)cc5Cl)n4)C[C@@H]3C)ccc2s1 (stereo in doubt; 31) | 17 | 
10 | Cc1nc2cc(OC[C@H](O)CN3CCN(Cc4nnc(-c5ccc(Cl)cc5)o4)CC3)ccc2s1 | 34 | 
11 | Cc1nc2cc(OC[C@H](O)CN3CCN(Cc4nc(-c5ccc(Cl)cc5Cl)no4)CC3)ccc2s1 | 29 | 
12 | Cc1nc2cc(OC[C@H](O)CN3CCN(Cc4noc(-c5ccc(Cl)cc5Cl)n4)CC3)ccc2s1 | 33 | 
13 | Cc1nc2cc(OC[C@H](O)CN3CCN(Cc4noc(-c5ccc(Cl)cc5Cl)n4)C[C@@H]3C)ccc2s1 (stereo in doubt; 32) |  | Activity ([1]; s9, 0.5 h, 0.5 h): 30%

Further lines, with some results ahead:

Row | remaining at 0.5 h [1] [%] | SMILES | also measured
14 | 48 | Cc1nc2cc(OC[C@H](O)CN3CCN(Cc4noc(-c5ccc(Cl)cc5)n4)CC3)ccc2s1 | 
15 | 50 | Cc1nc2cc(OC[C@H](O)CN3CCN(Cc4noc(-c5ccc(F)cc5)n4)CC3)ccc2s1 | 
16 | 49 | Cc1nc2cc(OC[C@H](O)CN3CCN(Cc4nnc(-c5ccc(C(F)(F)F)cc5)o4)CC3)ccc2s1 | 
17 | 18 | Cc1nc2cc(OC[C@H](O)CN3CCN(Cc4noc(-c5ccc(C(C)(C)C)cc5)n4)CC3)ccc2s1 | 
18 | 21 | Cc1nc2cc(OC[C@H](O)CN3CCN(Cc4nc(-c5ccc(C(C)C)cc5)no4)CC3)ccc2s1 | 
19 | 40 | Cc1nc2cc(OC[C@H](O)CN3CCN(Cc4csc(-c5ccc(C(F)(F)F)cc5)n4)CC3)ccc2s1 | 
20 | 25 | Cc1nc2cc(OC[C@H](O)CN3CCN(Cc4nnc(-c5ccc(C(C)(C)C)cc5)o4)CC3)ccc2s1 | 
21 | 43 | Cc1nc2cc(OC[C@H](O)CN3CCN(Cc4coc(-c5ccc(C(F)(F)F)cc5)n4)CC3)ccc2s1 | 
22 | 40 | Cc1nc2cc(OC[C@H](O)CN3CCN(Cc4nc(-c5ccc(C(F)(F)F)cc5)sc4C)CC3)ccc2s1 | 
23 | 43 | Cc1nc2cc(OC[C@H](O)CN3CCN(Cc4noc(-c5ccc(C(F)(F)F)cc5)n4)C[C@@H]3C)ccc2s1 | bioavailability [2]: 29%; Plasma clearance [6]: 4.6 mL/min/kg; clearance [3]: 19.7 mL/min/kg; AUC [7]: 1093 ng·h/mL; Bioavailabiility [8]: 30%; half-life [4]: 4 h; AUC ([5]; read-out: AUC): 253 ng·h/mL; half-life [9]: 65 h
24 | 74 | Cc1nc2cc(OC[C@H](O)CN3CCN(Cc4noc(-c5ccc(C(F)(F)F)cc5)n4)CC3)ccc2s1 | half-life [10]: 13.6 h; bioavailability [2]: 38%; clearance [3]: 22.5 mL/min/kg; Bioavailabiility [11]: 93%; AUC [12]: 1776 ng·h/mL; Plasma clearance [13]: 12.2 mL/min/kg; half-life [4]: 3.2 h; AUC ([5]; read-out: AUC): 282 ng·h/mL
25 | 66 | Cc1nc2cc(OC[C@H](O)CN3CCN(Cc4nc(-c5ccc(Cl)cc5)no4)CC3)ccc2s1 | 
26 | 72 | Cc1nc2cc(OC[C@H](O)CN3CCN(Cc4nc(-c5ccc(C(F)(F)F)cc5)no4)CC3)ccc2s1 | 
27 | 39 | COc1ccc(-c2nc(CN3CCN(C[C@@H](O)COc4ccc5sc(C)nc5c4)CC3)no2)cc1 | 
28 | 39 | Cc1nc2cc(OC[C@H](O)CN3CCN(Cc4nc(-c5ccc(C(C)(C)C)cc5)no4)CC3)ccc2s1 | 
